Results: paper PMC4281097 (Journal of Medicinal Chemistry, 2014)
Entries after “also recorded” stand apart in the source; their conditions may differ. Read-outs that look alike come from different tables or passages of the source. Values belong to the compound of their own block, whether it stands above or below them.

Assays:
[1] = tested on: ES cell lines (TC32 and TC71); assay: Cell proliferation assay in ES cell lines; type: cell-based, human; settings: for Growth inhibition / antiproliferative activity in words: ES cell lines containing EWS-FLI1; for GI50: read-out: GI50 bound used to select compounds for the reporter assay
EWS-FLI1 [2] = target: T1, EWS-FLI1 (Homo sapiens, UniProt Q01543+Q01844); assay: EWS-FLI1/NR0B1 reporter luciferase assay in transfected COS7 cells; type: cell-based; settings: COS7 cells transfected with EWS-FLI1 and NR0B1 reporter, 20 h treatment
T1 sequence (Q01844 1-264): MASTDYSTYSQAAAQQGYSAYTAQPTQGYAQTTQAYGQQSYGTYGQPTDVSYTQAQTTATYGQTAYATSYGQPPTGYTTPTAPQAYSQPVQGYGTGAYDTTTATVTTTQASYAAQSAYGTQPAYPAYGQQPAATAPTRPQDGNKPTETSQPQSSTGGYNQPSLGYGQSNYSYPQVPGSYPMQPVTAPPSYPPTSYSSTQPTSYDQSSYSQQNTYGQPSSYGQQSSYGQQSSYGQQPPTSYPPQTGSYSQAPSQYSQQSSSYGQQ
T1 sequence (Q01543 220-452): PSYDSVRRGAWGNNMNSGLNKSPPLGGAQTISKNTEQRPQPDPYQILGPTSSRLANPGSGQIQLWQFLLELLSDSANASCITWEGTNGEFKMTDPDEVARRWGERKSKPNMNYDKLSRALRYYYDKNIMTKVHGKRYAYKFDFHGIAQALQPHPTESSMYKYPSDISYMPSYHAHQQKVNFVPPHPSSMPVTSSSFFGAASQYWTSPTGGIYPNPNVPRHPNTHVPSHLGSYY
Procedure, shortened: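 COS7 cells (DMEM, 10% FBS) transiently co-transfected with NR0B1 luciferase reporter carrying EWS-FLI1 binding sites plus full-length EWS-FLI1 or empty pCI-neo vector. Treated 1.5 h post-transfection with test compound at 0.05, 0.15, 0.5, 1.5, 5 or 15 μM, or DMSO. Luciferase measured 20 h later. IC50 from sigmoidal dose–response fit. Quadruplicate wells, mean ± SD of a representative experiment.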

TC32 cells [3] = assay: Cell proliferation assay; type: cell-based, human; settings: for Fold loss of growth inhibitory activity in TC32 cells compared to 2: relative to 2
TC32 cells [4] = settings: cited from earlier work
PANC1 cells = assay: Cell proliferation assay; type: cell-based, human; settings: PANC1 cells (selectivity control)
Procedure, shortened: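 TC71 grown in RPMI with 10% FBS and 1% HEPES; PANC1 in DMEM with 10% FBS; both at 37 °C, 5% CO2. Cells plated in colorless medium at 5000–15000 cells/well depending on line. Test compound or DMSO vehicle added the day after plating. Viable cells quantified by MTT or WST-1 after 3 days of treatment. GI50 derived by nonlinear regression.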

ES cells = settings: read-out: GI50 in ES cells; several ES cells; cited from earlier work
COS7 cells = assay: Cell proliferation assay; type: cell-based, monkey; settings: WST, 48 h
ES orthotopic xenografts = settings: cited from earlier work
EWS-FLI1 [5] = target: T1, EWS-FLI1; settings: binding to EWS-FLI1; cited from earlier work
BSA = BSA (Bos taurus, UniProt P02769); assay: ELISA-like binding assay, immobilized BSA control; parameters: species or system bovine; settings: BSA immobilized instead of EWS-FLI1
Chain of BSA (P02769 25-607): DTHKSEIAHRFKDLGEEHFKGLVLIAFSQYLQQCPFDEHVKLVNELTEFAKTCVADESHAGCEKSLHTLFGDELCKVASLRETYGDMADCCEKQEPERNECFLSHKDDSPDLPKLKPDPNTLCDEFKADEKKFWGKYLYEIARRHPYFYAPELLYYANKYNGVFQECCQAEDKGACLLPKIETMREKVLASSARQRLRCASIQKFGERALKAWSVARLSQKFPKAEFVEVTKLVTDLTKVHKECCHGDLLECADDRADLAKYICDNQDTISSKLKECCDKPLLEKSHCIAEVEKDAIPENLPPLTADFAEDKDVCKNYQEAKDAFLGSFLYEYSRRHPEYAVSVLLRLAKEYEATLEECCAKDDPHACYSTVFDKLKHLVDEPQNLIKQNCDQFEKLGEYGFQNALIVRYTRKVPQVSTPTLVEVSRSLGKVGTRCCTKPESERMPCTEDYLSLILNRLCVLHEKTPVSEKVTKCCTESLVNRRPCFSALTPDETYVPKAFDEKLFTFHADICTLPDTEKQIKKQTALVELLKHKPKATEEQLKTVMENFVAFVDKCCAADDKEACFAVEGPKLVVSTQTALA
Procedure, shortened: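 BSA immobilized in wells in place of recombinant EWS-FLI1. Biotinylated test compound, diluted from DMSO stock in assay buffer, was incubated 1 h. Wells washed five times. Detection used HRP-streptavidin (1:5000, 1 h, room temperature) and colorimetric substrate, with absorbance at 405 nm.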

EWS-FLI1 [6] = target: T1, EWS-FLI1; assay: ELISA-like binding assay of biotin conjugate to immobilized recombinant EWS-FLI1
Procedure, shortened: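 EWS-FLI1 expressed in BL21 (1 mM IPTG, 2 h, 27 °C) and recovered from inclusion bodies. Denatured in guanidinium, Ni-chelate purified, refolded on-column by gradient out of urea, then imidazole-eluted. Wells coated overnight with 20 nM protein and blocked with 4% BSA/PBS (1 h, rt). Biotinylated test compound from DMSO stock added for 1 h. Detection used HRP-streptavidin (1:5000, 1 h, rt) and colorimetric substrate read at 405 nm.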

Compound: 4,7-Dichloro-3-(2-(4-ethoxyphenyl)-2-oxoethyl)-3-hydroxyindolin-2-one [9n]
- Growth inhibition / antiproliferative activity in words [1]: complete loss of activity

- Inhibition of EWS-FLI1 transcriptional activity in words (EWS-FLI1 [2]): lower than 2
Compound: 4,7-Dichloro-3-hydroxyl-3-(2-oxo-2-p-tolylethyl)-1,3-dihydroindol-2-one [9m]
- Fold loss of growth activity / potency compared to 2 ([1]; ES cells, relative to 2): 3 fold
- GI50 ([1]; ES cells): ≤ 2700 nM

- Inhibition of EWS-FLI1 transcriptional activity in words (EWS-FLI1 [2]): modest inhibitory effects
Compound: 4,7-Dichloro-3-methoxy-3-(2-(4-methoxyphenyl)-2-oxoethyl)indolin-2-one [14a]
- GI50 ([1]; ES cells): ≤ 2700 nM
- Fold loss of growth inhibitory activity in TC32 cells compared to 2 (TC32 cells [3]): 2 fold

Compound: COc1ccc(C(=O)CC2(O)C(=O)Nc3c(Cl)ccc(Cl)c32)cc1 (single isomer, unassigned) [S-(−) enantiomer of 2]
- Fold more potent in vitro than racemic 2 (TC32 cells [4]; in vitro): 4 fold
- GI50 (TC32 cells [4]; read-out: GI50 of single enantiomer, in vitro, TC32 cells): 280 nM

Compound: COc1ccc(C(=O)CC2(O)C(=O)Nc3c(OC)ccc(OC)c32)cc1 (stereo not shown) [6e, 3-Hydroxy-4,7-dimethoxy-3-(2-(4-methoxyphenyl)-2-oxoethyl)indolin-2-one]
- GI50 in TC32 cells (TC32 cells [3]): 1000 nM

- Inhibition of EWS-FLI1 transcriptional activity in words (EWS-FLI1 [2]): did not inhibit
Compound: COc1ccccc1C(=O)CC1(O)C(=O)Nc2c(Cl)ccc(Cl)c21 (stereo not shown) [9a, 4,7-Dichloro-3-hydroxy-3-(2-(2-methoxyphenyl)-2-oxoethyl)indolin-2-one]
- Growth inhibition / antiproliferative activity in words [1]: reduced inhibition of cell growth; also recorded: no antiproliferative activity

Compound: COc1cccc(C(=O)CC2(O)C(=O)Nc3c(Cl)ccc(Cl)c32)c1 (stereo not shown) [9b, 4,7-Dichloro-3-hydroxy-3-(2-(3-methoxyphenyl)-2-oxoethyl)indolin-2-one]
- Growth inhibition / antiproliferative activity in words [1]: reduced inhibition of cell growth

- Inhibition of EWS-FLI1 transcriptional activity in words (EWS-FLI1 [2]): lower than 2
Compound: COc1ccc(C(=O)CC2(O)C(=O)Nc3c(Cl)ccc(Cl)c32)c(OC)c1 (stereo not shown) [9c, 4,7-Dichloro-3-(2-(2,4-dimethoxyphenyl)-2-oxoethyl)-3-hydroxyindolin-2-one]

Compound: COc1cc(OC)cc(C(=O)CC2(O)C(=O)Nc3c(Cl)ccc(Cl)c32)c1 (stereo not shown) [9d, 4,7-Dichloro-3-(2-(3,5-dimethoxyphenyl)-2-oxoethyl)-3-hydroxyindolin-2-one]
- Fold loss of growth inhibitory activity in TC32 cells compared to 2 (TC32 cells [3]): ~10 fold

Compound: COc1cccc(C(=O)CC2(O)C(=O)Nc3c(Cl)ccc(Cl)c32)c1OC (stereo not shown) [9e, 4,7-Dichloro-3-(2-(2,3-dimethoxyphenyl)-2-oxoethyl)-3-hydroxyindolin-2-one]
- Growth inhibition / antiproliferative activity in words [1]: reduced inhibition of cell growth

Compound: COc1ccc(C(=O)CC2(O)C(=O)Nc3c(Cl)ccc(Cl)c32)c(OC)c1OC (stereo not shown) [9f, 4,7-Dichloro-3-hydroxy-3-(2-oxo-2-(2,3,4-trimethoxyphenyl)ethyl)indolin-2-one]
- Fold loss of growth activity / potency compared to 2 ([1]; ES cells, relative to 2): 3 fold

Compound: O=C(CC1(O)C(=O)Nc2c(Cl)ccc(Cl)c21)c1ccc(C(F)(F)F)cc1 (stereo not shown) [9j, 4,7-Dichloro-3-hydroxy-3-(2-oxo-2-(4-(trifluoromethyl)phenyl)ethyl)indolin-2-one]
- Fold loss of growth inhibitory activity in TC32 cells compared to 2 (TC32 cells [3]): 3 fold
- Inhibition of PANC1 cell growth in words (PANC1 cells): inhibited PANC1 cells growth

Compound: CC(C)Oc1ccc(C(=O)CC2(O)C(=O)Nc3c(Cl)ccc(Cl)c32)cc1 (stereo not shown) [9p, 4,7-Dichloro-3-hydroxy-3-(2-(4-isopropoxyphenyl)-2-oxoethyl)indolin-2-one]
- Growth inhibition / antiproliferative activity in words [1]: complete loss of activity

Compound: O=C(CC1(O)C(=O)Nc2c(Cl)ccc(Cl)c21)c1ccc(Oc2ccccc2)cc1 (stereo not shown) [9q, 4,7-Dichloro-3-hydroxy-3-(2-oxo-2-(4-phenoxyphenyl)ethyl)indolin-2-one]
- Growth inhibition / antiproliferative activity in words [1]: complete loss of activity

Compound: Nc1ccc(C(=O)CC2(O)C(=O)Nc3c(Cl)ccc(Cl)c32)cc1 (stereo not shown) [9s, 3-[2-(4-Aminophenyl-2-oxoethyl)]-4,7-dichloro-3-hydroxyl 1,3-dihydroindol-2-one]
- Growth inhibition / antiproliferative activity in words [1]: complete loss of activity

Compound: CN(C)c1ccc(C(=O)CC2(O)C(=O)Nc3c(Cl)ccc(Cl)c32)cc1 (stereo not shown) [9u, 4,7-Dichloro-3-(2-(4-(dimethylamino)phenyl)-2-oxoethyl)-3-hydroxyindolin-2-one]
- Fold increase in potency compared to 2 ([1]; ES cells, relative to 2): over 3 fold
- GI50 in TC32 cells (TC32 cells [3]): 260 nM

Compound: COc1ccc(C(=O)CC2(O)C(=O)N(c3ccccc3)c3c(Cl)ccc(Cl)c32)cc1 (stereo not shown) [14b, 4,7-Dichloro-3-hydroxy-3-(2-(4-methoxyphenyl)-2-oxoethyl)-1-phenylindolin-2-one]
- Growth inhibition / antiproliferative activity in words [1]: complete loss of activity

Compound: COc1ccc(C(=O)C[C@]2(O)C(=O)Nc3c(Cl)ccc(Cl)c32)cc1 [R-(+)]
- In vitro activity of enantiomer in words (TC32 cells [4]; in vitro): almost inactive

Compound: O=C(CC1(O)C(=O)Nc2c(Cl)ccc(Cl)c21)c1ccc(Cl)cc1 (stereo not shown) [compound 1, 4,7-dichloro-3-(2-(4-chlorophenyl)-2-oxoethyl)-3-hydroxyindolin-2-one]
- GI50 in TC32 cells (TC32 cells [4]; TC32 cells): 20000 nM

Compound: COc1ccc(C(=O)CC2(O)C(=O)Nc3c(Cl)ccc(Cl)c32)cc1 (stereo not shown) [compound 2, YK-4-279]
- GI50 in TC32 cells (TC32 cells [4]; TC32 cells): 900 nM
- GI50 (ES cells): 500 to 2000 nM
- Cytotoxicity / effect on COS7 cell proliferation in words (COS7 cells): negligible effect
- Growth of ES orthotopic xenografts in words (ES orthotopic xenografts): reduces the growth
- Kd (EWS-FLI1 [5]): 9480 nM

Compound: COc1ccc(C(=O)/C=C2\C(=O)Nc3c(Cl)ccc(Cl)c32)cc1 [compound 10, (Z)-4,7-Dichloro-3-(2-(4-methoxyphenyl)-2-oxoethylidene)indolin-2-one]
- GI50 in TC32 cells (TC32 cells [3]): 1000 nM

- Inhibition of EWS-FLI1 transcriptional activity in words (EWS-FLI1 [2]): did not display any inhibition
Compound: COc1ccc(C(=O)CC2(OC)C(=O)Nc3c(Cl)ccc(Cl)c32)cc1 (stereo not shown) [compound 11, 4,7-Dichloro-3-methoxy-3-(2-(4-methoxyphenyl)-2-oxoethyl)indolin-2-one]
- Growth inhibition / antiproliferative activity in words [1]: complete loss of inhibitory activity; also recorded: no antiproliferative activity

- Inhibition of EWS-FLI1 transcriptional activity in words (EWS-FLI1 [2]): modest inhibitory effects
Compound: COc1ccc(C(=O)CC2(OC)C(=O)N(C)c3c(Cl)ccc(Cl)c32)cc1 (stereo not shown) [compound 15, 4,7-Dichloro-3-methoxy-3-(2-(4-methoxyphenyl)-2-oxoethyl)-1-methylindolin-2-one]
- Growth inhibition / antiproliferative activity in words [1]: inactive; also recorded: no antiproliferative activity

Compound: COc1ccc(C(=O)CC2(O)C(=O)Nc3c(Cl)ccc(Cl)c32)cn1 (stereo not shown) [compound 18, 4,7-Dichloro-3-hydroxy-3-(2-(6-methoxypyridin-3-yl)-2-oxoethyl)indolin-2-one]
- Growth inhibition / antiproliferative activity in words [1]: complete loss of growth inhibition

- Binding to immobilized BSA in words (BSA): No binding was detected
- Concentration at which binding saturation was reached (EWS-FLI1 [6]): 20 µM
Compound: CN(C(=O)CCCCCNC(=O)CCCC[C@H]1SCC2NC(=O)NC21)c1ccc(C(=O)CC2(O)C(=O)Nc3c(Cl)ccc(Cl)c32)cc1 (stereo partly drawn) [compound 24, N-(4-(2-(4,7-Dichloro-3-hydroxy-2-oxoindolin-3-yl)acetyl)phenyl)-N-methyl-6-(5-((4R)-2-oxohexahydro-1H-thieno[3,4-d]imidazol-4-yl)pentanamido)hexanamide]
